Among all 190,000 compounds or so, about 200 (0.11%) were called active. The list comes from a sample in which actives are over-represented; it also holds similar structures and randomly drawn compounds. Values without a mark were called inactive.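 How the source made its calls: active means inhibition above 80%; inactive means the rest.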
The molecules below were run against Broad substrate specificity ATP-binding cassette transporter ABCG2 (Homo sapiens) (UniProt Q9UNQ0) (assay: ABCG2 efflux pump inhibitors, primary screen, multiplex with ABCB1, IgMXP3 cells, flow cytometry (AID 1325;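 further: 0% = DMSO and 100% = nicardipine control wells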)). Details: JC-1 efflux, at 6.6 µM, active compounds read high.
Broad substrate specificity ATP-binding cassette transporter ABCG2 (Homo sapiens), sequence (Q9UNQ0 whole entry, looked up): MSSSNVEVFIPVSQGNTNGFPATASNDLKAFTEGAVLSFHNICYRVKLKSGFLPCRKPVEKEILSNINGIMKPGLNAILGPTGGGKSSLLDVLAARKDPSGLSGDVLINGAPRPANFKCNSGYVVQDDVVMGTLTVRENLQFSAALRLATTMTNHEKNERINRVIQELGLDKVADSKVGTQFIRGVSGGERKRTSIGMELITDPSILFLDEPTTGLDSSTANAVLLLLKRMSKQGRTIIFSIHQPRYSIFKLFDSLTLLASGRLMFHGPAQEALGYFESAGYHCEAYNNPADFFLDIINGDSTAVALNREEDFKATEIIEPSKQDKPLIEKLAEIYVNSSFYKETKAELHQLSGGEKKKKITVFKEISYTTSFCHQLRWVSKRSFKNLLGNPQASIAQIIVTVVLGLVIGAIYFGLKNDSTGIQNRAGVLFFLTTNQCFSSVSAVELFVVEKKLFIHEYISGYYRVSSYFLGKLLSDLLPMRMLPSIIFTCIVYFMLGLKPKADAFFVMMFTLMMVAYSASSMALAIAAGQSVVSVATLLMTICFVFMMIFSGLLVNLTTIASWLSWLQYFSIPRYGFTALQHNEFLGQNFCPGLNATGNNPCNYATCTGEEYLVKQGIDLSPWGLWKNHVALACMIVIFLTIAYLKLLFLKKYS
How it was run: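 Times: 10 min at 25 °C | Test system: Two drug-resistant human cell lines, ABCG2 and ABCB1 | Quantity: 3 million cells/mL final, two lines in 1:1 ratio | Signal: Flow cytometry, 530 nm JC-1 signal | Dosing: Compound at 6.6 µM | Controls: Nicardipine and DMSO wells | Reagent: JC-1 as fluorescent efflux pump substrate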

| Compound | inhibition |
| --- | --- |
| CCOc1cc(/C=N/NC(=O)c2ccc(CSc3nncn3C)cc2)ccc1OCC(=O)N1CCOCC1 | -0.51% |
| NS(=O)(=O)c1ccc(NC(=O)COC(=O)c2ccco2)cc1 | 10% |
| COC(=O)c1ccc(CSc2nncn2N)cc1 | -1.84% |
| COc1ccc(CN(C)C(C)C(=O)NC2CCCc3ccccc32)cc1 (configuration not stated) | 6.36% |
| CCOC(=O)c1ccc(NC(=S)Nc2cc(C)cc(C)n2)cc1 | 11.7% |
| CCCCn1c(=O)c(CCC(=O)OCC(=O)Nc2ccc(C)c(Cl)c2)nc2ccccc21 | 2.45% |
| CCC1CCCCN1C(=S)Nc1ccc(SC(F)F)cc1 (configuration not stated) | 0% |
| COc1ccc(Cl)cc1NC(=O)CNc1ccccc1F | 28.9% |
| Cc1ccc2c(CC(=O)NCc3cccs3)coc2c1 | 9.43% |
| CCNC(=O)CC1C(=O)N(c2ccc(OC)cc2)C(=S)N1CCc1ccncc1 (configuration not stated) | -0.76% |
| CC(CO)NCC12CC3CC(CC(C3)C1)C2 (configuration not stated) | -2.66% |
| Cc1cc(NC(=O)CSc2nc3cc(Cl)ccc3c(=O)n2Cc2ccco2)no1 | 5.22% |
| Cc1nc2nc[nH]n2c(=O)c1C/C=C/c1ccccc1 | 0.18% |
| NNc1nc2c(Cl)cccc2s1 | -11.1% |
| COC(=O)Cc1csc(/N=C/c2c(O)n(-c3cccc(C(F)(F)F)c3)c(=O)c3ccccc23)n1 | -1.85% |
| Cc1ccc(NC(=O)C2(N3CCC3=O)CCCCC2)cc1 | 0.01% |
| CCCC(=O)NC(=S)Nc1ccc(CN2CCOCC2)cc1 | 1.31% |
| CCOc1ccc(CN2CCN(Cc3ccon3)CC2CCO)cc1 (configuration not stated) | -2.99% |
| COc1ccccc1CN(C)c1nnnn1-c1ccccc1 | -0.06% |
| CC1(C)CC(=O)C2=C(C1)Nc1cc(C(=O)c3ccccc3)ccc1NC2c1ccccn1 (configuration not stated) | 1.87% |
| COc1cccc2cc(/C(C)=N/NC(=O)c3ccco3)oc12 | 6.63% |
| CCc1nnc(NC(=O)CSc2nc(SC)ns2)s1 | 1.21% |

| Compound | inhibition |
| --- | --- |
| COc1ccc(C(=O)COC(=O)c2nn(C)c(=O)c3ccccc23)c(OC)c1 | 8.17% |
| Cc1ccc(NC(=O)NC(=O)CSc2nnc(-c3ccc(OC(F)F)cc3)n2N)c(C)c1 | 4.7% |
| CCOc1ccc(C(CC(=O)O)NC(=O)C23CC4CC(CC(C4)C2)C3)cc1OC (configuration not stated) | -1.01% |
| CC(C)CNC(=O)C(=O)NCc1ccccc1 | 7.35% |
| CCCOC(=O)Nc1sc2c(c1C(=O)OCC)CCC2 | 31.4% |
| CCO/N=C(/C)c1c(O)cc(-c2ccccc2)n(-c2ccccc2)c1=O | 32.1% |
| COc1ccc(N2C(=O)/C(=C\c3ccco3)N=C2SCC(N)=O)cc1Cl | 0.72% |
| Cc1ccccc1N/C(SCc1ccc(Cl)cc1)=C(/C#N)C(N)=O | 9.99% |
| CCc1ccc(Oc2nc([N+](=O)[O-])nn2C)cc1 | 1.08% |
| COc1cccc(OC)c1C(=O)Nc1ccc(Cc2ccncc2)cc1 | 1.46% |
| O=C(NNC(=S)Nc1ccc(Br)cc1Cl)c1ccco1 | -9.07% |
| CN(C)c1ccc(C=C2C(=O)OC3(CCCC3)OC2=O)cc1 | 0.11% |
| O=[N+]([O-])c1ccc2[nH]c3c(c2c1)CCCC3O (configuration not stated) | 14.8% |
| COc1ccc(CNC(=O)CN(Cc2ccc(Cl)cc2)S(C)(=O)=O)cc1 | 3.97% |
| COc1ccc(-n2c(C)cc(C(=O)CSc3nnc(-c4cccs4)o3)c2C)cc1 | 4.95% |
| Cc1c(Cc2ccccc2)c(=O)oc2cc(OCC(N)=O)ccc12 | 0.67% |
| CCN1CCN(C(=O)CCN2C(=O)c3ccccc3C2=O)CC1 | 12.2% |
| Cc1ccc(C(=O)COC(=O)c2cccc(N3C(=O)c4c(C)nc5ccccc5c4C3=O)c2)cc1C | 15.3% |
| CC(CNC(=O)c1ccc(N)cc1)NC(=O)c1ccc(N)cc1 (configuration not stated) | -4.01% |
| Cc1ccc(NS(=O)(=O)c2cccs2)cc1S(=O)(=O)N1CCCCCC1 | 0.74% |
| O=C(N/N=C/c1cc([N+](=O)[O-])ccc1O)/C(=C\c1cccs1)NC(=O)c1ccccc1 | -3.14% |
| O=C(CSc1ccc(-c2ccco2)nn1)NCc1ccc2c(c1)OCO2 | 0.73% |

| Compound | inhibition |
| --- | --- |
| CN(C)c1ccc(/C=N/Nc2cc(N3CCOCC3)nc(N3CCOCC3)n2)cc1 | 5.63% |
| Cc1cc(C)n(CC(O)CN(c2ccccc2)S(=O)(=O)c2ccc3ccccc3c2)n1 (configuration not stated) | 16.1% |
| O=C(c1ccc(-c2ccccc2)cc1)C1CCCN(C(=O)c2cncs2)C1 (configuration not stated) | 3.81% |
| Cc1ccc(O)c(NC(=S)NC(=O)COc2ccc(Br)cc2)c1 | 3.88% |
| CN1CCCN(C(=O)C2CCCCC2)CC1 | 3.74% |
| CC(CNc1ccc([N+](=O)[O-])c2cccnc12)Nc1c([N+](=O)[O-])cc(C(F)(F)F)cc1[N+](=O)[O-] (configuration not stated) | 23.1% |
| Cc1c(Cl)cnc(NC(=O)COC(=O)c2ccc(S(=O)(=O)NCc3ccco3)cc2)c1Cl | -0.23% |
| CCOC(=O)C1=C(CC)OC(N)=C(C#N)C1c1ccc(F)cc1F (configuration not stated) | -0.41% |
| Clc1ncn(CCOc2ccccc2)c1Cl | 1.15% |
| O=C(Cc1csc(Nc2nc(=S)[nH]c3ccccc23)n1)NCCCN1CCN(c2cccc(Cl)c2)CC1 | 3.5% |
| Cc1nc2cc(NCc3cccs3)ccc2n1C | 0.91% |
| CCOCC(=O)Nc1sc2c(c1C(=O)OCC)CCCC2 | 104% (active) |
| C/C(=C/C(=O)N1CCN(C)CC1)C(=O)O | 4.35% |
| CC(=O)NC1C(Oc2ccc(C=O)cc2)OC(COC(C)=O)C(OC(C)=O)C1OC(C)=O (configuration not stated) | 0.63% |
| Cc1nc(N)c(Br)c(C)c1Br | 2.8% |
| Cc1cc(C(=O)COC(=O)c2cccs2)c(C)n1-c1c(C)n(C)n(-c2ccccc2)c1=O | 1.17% |
| COc1ccccc1NC(=O)c1c(Br)cnn1C | 9.25% |
| C=CCNC(=O)/C=C/c1ccc(C(C)C)cc1 | 3.56% |
| N#CC1(C#N)C(C(=O)C23CC4CC(CC(C4)C2)C3)C12CCOCC2 (configuration not stated) | -1.02% |
| CCc1nnc(NC(=O)c2cccc(S(=O)(=O)N(C)c3ccc(OC)cc3)c2)s1 | 3.19% |
| O=C(Nc1ccc(Br)c2cccnc12)c1ccc(Cn2cc([N+](=O)[O-])cn2)o1 | 1.01% |
| COc1cccc(C2CC(c3ccccc3)=NN2S(=O)(=O)c2ccccc2)c1OC (configuration not stated) | 5.72% |

| Compound | inhibition |
| --- | --- |
| CN(/C(=N/S(=O)(=O)c1cccs1)c1ccccc1)c1ccc(O)cc1 | 0.46% |
| O=C(COc1ccc(S(=O)(=O)N2CCCCC2)cc1)NCc1ccccn1 | 1.47% |
| Cn1cc(CN2CCCC(CO)C2)c(-c2ccc(Oc3ccccc3)cc2)n1 (configuration not stated) | -1.73% |
| O=C(Cn1ncc(N2CCCC2)c(Br)c1=O)c1ccc(Cl)cc1 | 8.74% |
| NC(=O)CCC(NS(=O)(=O)c1ccc(Cl)cc1)C(=O)NCc1ccccc1Cl (configuration not stated) | 4.92% |
| COc1cccc(/C(C)=N/Nc2ncc(Cl)cc2Cl)c1 | 16.5% |
| Cc1ccc(N2C(=O)SC(N(CC(=O)O)c3ccc(C)cc3)C2=O)cc1 (configuration not stated) | 1.16% |
| COc1ccc(-c2[nH]ncc2CN(Cc2nccn2C)C(C)C)cc1F | 3.43% |
| CCn1nc(C)cc1C(=O)N1CCCC(C(=O)c2cccc(OC)c2)C1 (configuration not stated) | -0.58% |
| O=C(CCCOc1ccc(Cl)cc1Cl)NNC(=O)C1CCC1 | 8.42% |
| COc1ccc(C)cc1NC(=O)Nc1ccccc1SC | 13.2% |
| COCCCNC(=O)/C=C/c1ccc(OCc2c(F)cccc2Cl)cc1 | 3.58% |
| CC(C)N(C)C(=O)CCc1nnc(CCc2c[nH]c3ccccc23)o1 | 5.03% |
| O=C(COC(=O)c1ccccc1)Nc1cccc(S(=O)(=O)N2CCOCC2)c1 | 8.84% |
| Cn1c(=O)c2c(nc(N/N=C/c3cccs3)n2Cc2ccc(Br)cc2)n(C)c1=O | 8.74% |
| O=c1c(-c2ccccc2)coc2cc(O)ccc12 | 2.5% |
| Cc1ccc2nc(SCc3cn4c(C)cc(C)nc4n3)[nH]c2c1 | 7.53% |
| O=S(=O)(Nc1ncccn1)c1ccc(NS(=O)(=O)c2cccc(Cl)c2Cl)cc1 | 0.94% |
| CC(C)NC(=S)NN=C1CCCCCCCCCCC1 | 5.8% |
| CCNS(=O)(=O)c1ccc(NC(=O)c2cncc(Br)c2)cc1 | 19.8% |
| O=S(=O)(Nc1ccccn1)c1cccc(S(=O)(=O)c2ccc(Cl)cc2)c1 | -0.57% |
